For assay [1], the target named is D(2) dopamine receptor (Homo sapiens) (UniProt P14416). In words: Displacement of [3H]methylspiperione from human D2 receptor expressed in CHO cells at 1 uM by scintillation counting analysis. Type of assay: cell-based. The method in brief: (§1)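 Extended binding screen run by a contract lab. Receptors were cloned human: 5-HT1A, 5-HT2A, 5-HT2C and H1 in HEK-293 cells; D1, α1, α2C and M3 in CHO cells; 5-HT6/7 and D2/3/4 in CHO cells. Radioligand displacement was done at a single 1.0E-06 concentration in duplicate. Results are mean % inhibition of control specific binding.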
(In general: Displacement assays read how much labelled ligand stays bound in the presence of the test substance.)

Assay [2] deals with T1, 5-hydroxytryptamine receptor 2C (Homo sapiens) (UniProt P28335).
T1 sequence (whole entry): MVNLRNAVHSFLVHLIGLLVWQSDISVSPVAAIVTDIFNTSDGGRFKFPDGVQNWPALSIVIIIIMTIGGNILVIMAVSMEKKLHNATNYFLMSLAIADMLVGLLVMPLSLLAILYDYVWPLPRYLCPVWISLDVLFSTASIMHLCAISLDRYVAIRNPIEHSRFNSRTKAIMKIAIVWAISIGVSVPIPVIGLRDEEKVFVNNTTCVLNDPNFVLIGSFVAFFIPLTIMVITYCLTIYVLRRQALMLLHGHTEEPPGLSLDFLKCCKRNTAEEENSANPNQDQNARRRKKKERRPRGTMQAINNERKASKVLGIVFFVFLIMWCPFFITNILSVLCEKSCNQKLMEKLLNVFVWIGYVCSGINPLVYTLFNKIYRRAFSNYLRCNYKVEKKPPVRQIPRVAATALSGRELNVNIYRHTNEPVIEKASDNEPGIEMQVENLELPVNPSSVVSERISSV
Briefly: Displacement of [3H]-mesulergine from human cloned 5HT2C receptor expressed in HEK293 cells at 1 uM by scintillation counting analysis. Type of assay: cell-based. The method in brief:
as §1

For assay [3], the target named is T2, Adrenergic receptor alpha-1 (Homo sapiens) (UniProt P35348+P25100+P35368). In words: Displacement of [3H]prazosin from human alpha1-adrenergic receptor expressed in CHO cells at 1 uM by scintillation counting analysis. The format is cell-based. In outline: as §1
Assay [4] addresses 5-hydroxytryptamine receptor 7 (Rattus norvegicus, UniProt P32305). Briefly: Displacement of [3H]-5-CT from 5-HT7 receptor in rat hypothalamic membrane by liquid scintillation analysis. Type of assay: cell membranes. The method in brief:
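Native rat membranes were used: hippocampus with [3H]-8-OH-DPAT (170 Ci/mmol) and 5-HT for non-specific binding; cortex with [3H]-ketanserin (88.0 Ci/mmol) and methysergide; hypothalamus with [3H]-5-CT (34.5 Ci/mmol) and 5-HT. Compounds were tested in triplicate at 7–8 concentrations (10⁻¹¹–10⁻⁴ M). Read-out was liquid scintillation counting. Ki came from nonlinear regression with Cheng-Prusoff, as the mean of at least two experiments.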

Assay [5] addresses Muscarinic acetylcholine receptor M3 (Homo sapiens) (UniProt P20309). Briefly: Displacement of [3H]-4-DAMP from human muscarinic M3 receptor expressed in CHO cells at 1 uM by scintillation counting analysis. Type of assay: cell-based. In outline: as §1
The target in assay [6] is T2, Adrenergic receptor alpha-1 (Homo sapiens). Briefly: Antagonist activity at human recombinant alpha1 adrenoceptor expressed in CHO cells assessed as inhibition of agonist induced response at 1 uM. Type of assay: cell-based. In outline: (§2)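 Functional assays run by a contract lab on CHO or HEK-293 cells stably expressing the human receptor. Read-out was intracellular cAMP, IP1 or Ca2+ release. A single test concentration of 1.0E-06 was used, in duplicate. Data are mean % of the control response.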

Assay [7] concerns the target T3, Alpha-2C adrenergic receptor (Homo sapiens) (UniProt P18825).
T3 sequence (whole entry): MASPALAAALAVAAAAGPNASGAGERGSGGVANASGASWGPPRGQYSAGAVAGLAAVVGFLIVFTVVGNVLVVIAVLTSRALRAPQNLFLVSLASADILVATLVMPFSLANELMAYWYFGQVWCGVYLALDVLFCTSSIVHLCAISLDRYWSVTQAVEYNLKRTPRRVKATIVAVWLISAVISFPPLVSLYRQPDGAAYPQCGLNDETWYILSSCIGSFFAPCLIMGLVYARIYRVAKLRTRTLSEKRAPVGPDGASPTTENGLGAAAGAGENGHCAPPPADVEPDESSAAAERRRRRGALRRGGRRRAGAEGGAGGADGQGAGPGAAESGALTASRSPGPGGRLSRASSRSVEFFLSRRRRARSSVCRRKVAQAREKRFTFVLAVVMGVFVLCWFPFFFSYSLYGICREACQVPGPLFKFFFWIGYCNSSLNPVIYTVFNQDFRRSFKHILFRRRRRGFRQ
Briefly: Agonist activity at human recombinant alpha2C adrenoceptor expressed in CHO cells assessed as intracellular cAMP release at 1 uM by HTRF assay. Type of assay: functional, cell-based. The method in brief:
as §2

Assay [8] addresses Histamine H1 receptor (Homo sapiens) (UniProt P35367). Briefly: Antagonist activity at human recombinant H1 receptor expressed in HEK-293 cells assessed as inhibition of histamine-induced intracellular Ca2+ release at 1 uM by fluorimetry. As to conditions: HEK293. Type of assay: functional, cell-based. The method in brief: as §2
Assay [9] has as its target T4, D(4) dopamine receptor (Homo sapiens) (UniProt P21917).
T4 sequence (whole entry): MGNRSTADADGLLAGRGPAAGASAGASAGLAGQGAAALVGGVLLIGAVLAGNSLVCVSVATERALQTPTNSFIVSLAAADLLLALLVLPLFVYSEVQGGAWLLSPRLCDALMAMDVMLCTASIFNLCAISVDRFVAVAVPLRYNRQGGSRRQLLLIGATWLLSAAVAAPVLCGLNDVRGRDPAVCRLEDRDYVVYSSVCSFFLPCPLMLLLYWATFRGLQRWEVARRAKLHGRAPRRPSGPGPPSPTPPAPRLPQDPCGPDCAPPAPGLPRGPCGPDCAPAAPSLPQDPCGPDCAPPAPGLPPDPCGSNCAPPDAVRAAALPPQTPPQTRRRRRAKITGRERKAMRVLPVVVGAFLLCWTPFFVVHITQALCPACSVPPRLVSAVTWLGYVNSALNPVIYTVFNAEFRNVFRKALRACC
In words: Antagonist activity at human recombinant D4 receptor expressed in CHO cells assessed as inhibition of dopamine-induced intracellular cAMP release at 1 uM by HTRF method. The format is functional, cell-based. The method in brief: as §2
For orientation: Time-resolved FRET reads energy transfer from a long-lived donor to a nearby acceptor.

Assay [10] addresses T5, 5-hydroxytryptamine receptor 1A (Homo sapiens) (UniProt P08908).
T5 sequence (whole entry): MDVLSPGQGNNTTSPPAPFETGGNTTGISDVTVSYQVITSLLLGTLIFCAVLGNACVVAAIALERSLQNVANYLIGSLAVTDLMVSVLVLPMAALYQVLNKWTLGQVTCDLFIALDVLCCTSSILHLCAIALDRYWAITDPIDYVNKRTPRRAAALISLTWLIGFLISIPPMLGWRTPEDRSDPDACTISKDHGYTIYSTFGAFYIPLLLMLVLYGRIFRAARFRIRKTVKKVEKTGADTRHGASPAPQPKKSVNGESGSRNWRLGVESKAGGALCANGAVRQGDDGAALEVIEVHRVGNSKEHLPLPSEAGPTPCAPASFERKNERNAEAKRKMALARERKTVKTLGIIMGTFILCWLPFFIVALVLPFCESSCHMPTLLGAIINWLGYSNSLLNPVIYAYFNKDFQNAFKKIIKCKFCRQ
In words: Agonist activity at human recombinant 5HT1A receptor expressed in HEK293 cells at 1 uM. The format is cell-based. The method in brief: as §2

Assay [11] addresses D(2) dopamine receptor (Homo sapiens) (UniProt P14416). In words: Antagonist activity at human recombinant D2 receptor expressed in HEK293 cells assessed as inhibition of dopamine-induced response at 1 uM. The format is cell-based. The method in brief:
as §2

The structures appear in SMILES notation.

Sequence of Muscarinic acetylcholine receptor M3 (Homo sapiens) (P20309 whole entry, looked up): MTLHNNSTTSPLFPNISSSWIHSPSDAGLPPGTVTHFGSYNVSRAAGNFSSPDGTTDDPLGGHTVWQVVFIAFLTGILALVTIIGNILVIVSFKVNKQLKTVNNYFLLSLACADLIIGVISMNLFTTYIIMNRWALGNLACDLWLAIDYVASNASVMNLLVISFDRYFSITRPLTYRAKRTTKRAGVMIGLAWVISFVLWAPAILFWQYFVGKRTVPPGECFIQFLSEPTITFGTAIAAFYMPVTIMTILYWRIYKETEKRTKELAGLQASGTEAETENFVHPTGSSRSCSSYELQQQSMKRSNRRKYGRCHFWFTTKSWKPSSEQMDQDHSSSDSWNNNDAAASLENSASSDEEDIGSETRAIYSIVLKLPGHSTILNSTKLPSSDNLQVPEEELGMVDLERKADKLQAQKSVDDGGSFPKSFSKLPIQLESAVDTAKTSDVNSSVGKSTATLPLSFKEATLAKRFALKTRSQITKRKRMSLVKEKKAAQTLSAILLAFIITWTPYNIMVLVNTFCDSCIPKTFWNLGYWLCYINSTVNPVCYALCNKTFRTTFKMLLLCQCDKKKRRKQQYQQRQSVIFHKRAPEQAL
Sequence of 5-hydroxytryptamine receptor 7 (P32305 whole entry): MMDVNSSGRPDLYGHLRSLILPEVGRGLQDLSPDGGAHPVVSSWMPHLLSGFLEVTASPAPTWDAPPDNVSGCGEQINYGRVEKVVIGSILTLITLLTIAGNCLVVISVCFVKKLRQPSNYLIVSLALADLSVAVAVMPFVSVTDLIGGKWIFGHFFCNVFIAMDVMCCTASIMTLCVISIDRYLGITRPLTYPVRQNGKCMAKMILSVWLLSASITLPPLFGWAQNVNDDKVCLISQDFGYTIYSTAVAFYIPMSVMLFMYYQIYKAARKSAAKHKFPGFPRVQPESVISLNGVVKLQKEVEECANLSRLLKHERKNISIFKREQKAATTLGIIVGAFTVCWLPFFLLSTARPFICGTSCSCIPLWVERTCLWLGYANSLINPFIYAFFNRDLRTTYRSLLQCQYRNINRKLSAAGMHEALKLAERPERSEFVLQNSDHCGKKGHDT
Sequence of D(2) dopamine receptor (Homo sapiens) (P14416 whole entry): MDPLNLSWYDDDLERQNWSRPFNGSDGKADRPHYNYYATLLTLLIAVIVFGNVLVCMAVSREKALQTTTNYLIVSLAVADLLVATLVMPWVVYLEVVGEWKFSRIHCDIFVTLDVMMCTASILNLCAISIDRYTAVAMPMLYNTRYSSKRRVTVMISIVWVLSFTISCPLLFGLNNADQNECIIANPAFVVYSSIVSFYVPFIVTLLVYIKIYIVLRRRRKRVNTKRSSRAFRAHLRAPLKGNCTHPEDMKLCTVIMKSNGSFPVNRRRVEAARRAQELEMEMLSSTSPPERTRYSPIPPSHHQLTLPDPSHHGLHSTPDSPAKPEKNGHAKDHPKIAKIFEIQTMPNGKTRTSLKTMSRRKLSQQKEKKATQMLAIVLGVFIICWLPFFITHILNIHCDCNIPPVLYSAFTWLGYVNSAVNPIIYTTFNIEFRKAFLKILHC
Sequence of Histamine H1 receptor (Homo sapiens) (P35367 whole entry): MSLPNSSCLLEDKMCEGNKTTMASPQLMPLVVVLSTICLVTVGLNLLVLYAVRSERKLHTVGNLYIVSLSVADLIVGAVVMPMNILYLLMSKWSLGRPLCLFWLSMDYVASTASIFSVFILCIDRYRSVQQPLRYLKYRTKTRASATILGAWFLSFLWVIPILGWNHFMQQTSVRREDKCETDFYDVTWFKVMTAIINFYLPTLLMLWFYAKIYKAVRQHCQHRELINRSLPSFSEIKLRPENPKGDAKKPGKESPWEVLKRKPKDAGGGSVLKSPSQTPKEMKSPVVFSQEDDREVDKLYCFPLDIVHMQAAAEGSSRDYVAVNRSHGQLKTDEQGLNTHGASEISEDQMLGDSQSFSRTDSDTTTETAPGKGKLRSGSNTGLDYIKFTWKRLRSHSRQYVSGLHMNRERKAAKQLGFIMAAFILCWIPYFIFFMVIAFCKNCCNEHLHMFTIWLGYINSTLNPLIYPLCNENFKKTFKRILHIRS

With `O=C1NC2(CCc3ccccc32)C(=O)N1CCCCN1CCN(c2cccc(Cl)c2)CC1` (configuration not stated), the inhibition (commonly the change of the read-out against control, counted positive when it falls) was found to be 75% in [1], 61% in [2], 96% in assay [3] and 5% in [5]. Further, the Ki – broadly, the equilibrium dissociation constant of an inhibitor or competing ligand from its target – in [4] came to 27 nM.
For `O=C1NC2(CCCc3ccccc32)C(=O)N1CCCCN1CCN(c2cccc(Cl)c2)CC1` (configuration not stated) the same measures were 77%, 61%, 94%, 3% and 37 nM.
Take `COc1ccccc1N1CCN(CCCCN2C(=O)NC3(CCCc4ccccc43)C2=O)CC1` (configuration not stated): the inhibition stood at 97% in assay [1]; 94% in assay [6]; 24% in [2]; 63% in assay [8]; 99% in assay [3]; 84% in assay [9]. The inhibition in assay [5] was -6%; in assay [11], 91%. Further, the results for the Activity in assay [7] and in [10] were 20% and 26%, respectively. Further, the inhibition constant (Ki) in assay [4] is 47 nM.
Regarding `COc1ccccc1N1CCN(CCCCN2C(=O)NC3(CCc4ccccc43)C2=O)CC1` (configuration not stated), the inhibition in assay [1] worked out at 96%; in assay [6], 95%; in [2], 21%; in assay [8], 58%; in [3], 98%; in [9], 75%. Moreover, the results for the inhibition in [5] and in [11] were 5% and 85%, respectively. For the same molecule, the Activity in assay [7] was found to be 15%; in assay [10], 37%. In addition, the Ki in assay [4] amounted to 71 nM.

The record behind these values is ChEMBL document CHEMBL3588770, “Novel spirohydantoin derivative as a potent multireceptor-active antipsychotic and antidepressant agent” (Bioorg Med Chem, 2015).
